Bioassay records (PubChem BioAssay)
Only some compounds are listed: those with a hit (about 1.8% of all), similar ones and a draw of the others.
DDE Tn7 FP inh: disrupts Tn7 cyclic peptide binding to fibrin D-Dimer-E complex; P02675; FP displacement of FITC-Tn7 peptide from fibrin DD(E); 0% = median of compound wells per plate; inhibition, % at 8.3 µM; 370,000 tested, 0.13% active;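 active means inhibition above the mean of compounds falling within the control limits plus 3 SD of them, cut at about 14% in these data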;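 further: 0% = plate median of compound wells and 100% = 10 µM Aha-Tn7 peptide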
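assay system = human clot-derived fibrin DD(E) complex | quantity = Fibrin-DD(E) at 2 µM final | timing = 10 min preincubation, 3 h with tracer, room temperature | signal = fluorescence polarization | measure = percent inhibition | benchmarks = high control wells with 10 µM unlabelled Aha-Tn7 peptide (full inhibition) | replicates = singlicate testing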
CAL PDZ FP-1: human CAL PDZ-peptide interaction inhibition; purified CAL PDZ, TMR-peptide fluorescence polarization, 1 h; inhibition, % at 20 µM; Q9HD26; 330,000 tested, 0.02% active;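 active means highest replicate inhibition of at least 40%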;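 further: plate controls were DMSO neutral control wells for no effect and unlabeled competitor peptide control wells for full effect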
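Assay system – tagged CAL PDZ protein CerCALP, purified · Timing – 1 h at RT · Compound – single point, 20 µM · Measured by – fluorescence polarization from S- and P-plane intensities, G-factor corrected · Evaluation – inhibition from polarization loss · Probe or stimulus – TMR reporter peptide T*-PRC34 · Buffer or medium – pH 7.4 phosphate-saline buffer, reducing agent, detergent, IgG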
ARNT-TACC3 inh: disrupts binding between human ARNT and TACC3; AlphaScreen His-ARNT PAS-B/GST-TACC3 binding, luminescence; TACC3 fragment carries E629A point mutation; inhibition, % at 9.99 µM; 390,000 tested, 0.66% active;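 active means mean inhibition of replicates at least 50% and at least half of replicates each reaching 50%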;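 further: 0% = complete ARNT plus TACC3 wells and 100% = ARNT alone without TACC3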
Tn6 DDE FP: inhibitors of Tn6 peptide binding to human fibrin DD(E); Fibrin DD(E) TRITC-Tn6 fluorescence polarization displacement; 370,000 tested, 0.21% active; inhibition, % at 8.3 µM; AID 720509;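 active means inhibition above a per-campaign cutoff: mean of compounds within control limits plus 3 SD, cut at about 15% in these data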;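 further: 0% = median of all compound wells on the plate and 100% = blocking peptide control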
CAL PDZ FP-2: CAL PDZ (human) peptide binding inhibition; purified CAL PDZ, TMR-peptide fluorescence polarization, 1 h; inhibition, % at 24.9 µM; 300,000 tested, 0.92% active;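 active means mean inhibition of at least 30% with at least half of replicates also reaching 30%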;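 further: 0% = DMSO neutral control and 100% = excess unlabeled competitor peptide PRC23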
GRK2 aptamer HTS: blocks RNA aptamer binding to human GRK2. inhibition of aptamer binding, % at 10 µM. 330,000 tested, 0.59% active. bead flow cytometry, FAM-aptamer displacement from GRK2. P25098;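 active means inhibition of aptamer binding above 40%, roughly 3 SD of noise, on plates passing a quality check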;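 further: median bead fluorescence of bound FAM aptamer so fluorescent compounds give negative values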
Target sequence (P25098 whole entry, looked up): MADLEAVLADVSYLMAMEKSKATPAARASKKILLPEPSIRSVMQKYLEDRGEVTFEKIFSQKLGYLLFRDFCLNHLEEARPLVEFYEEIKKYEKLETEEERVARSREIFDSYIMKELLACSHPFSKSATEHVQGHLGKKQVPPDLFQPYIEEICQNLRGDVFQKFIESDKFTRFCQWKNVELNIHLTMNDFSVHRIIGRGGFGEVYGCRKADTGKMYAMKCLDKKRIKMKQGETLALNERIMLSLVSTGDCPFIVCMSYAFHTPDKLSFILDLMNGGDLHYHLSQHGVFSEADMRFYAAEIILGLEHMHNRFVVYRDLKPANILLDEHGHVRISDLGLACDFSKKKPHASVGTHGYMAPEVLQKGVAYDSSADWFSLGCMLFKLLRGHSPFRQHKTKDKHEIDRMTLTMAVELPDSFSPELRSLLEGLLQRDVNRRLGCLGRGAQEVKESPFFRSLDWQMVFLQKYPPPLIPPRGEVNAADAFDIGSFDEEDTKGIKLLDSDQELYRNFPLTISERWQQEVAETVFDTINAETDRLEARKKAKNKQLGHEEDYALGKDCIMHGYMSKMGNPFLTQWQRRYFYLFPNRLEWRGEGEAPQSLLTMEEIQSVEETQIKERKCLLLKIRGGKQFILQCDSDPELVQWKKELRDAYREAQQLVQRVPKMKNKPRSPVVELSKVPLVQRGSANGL
Starred values were filed as active, the others as inactive; x = no result given; + = active, no number.

SMILES | DDE Tn7 FP inh | CAL PDZ FP-1 | ARNT-TACC3 inh | Tn6 DDE FP | CAL PDZ FP-2 | GRK2 aptamer HTS
COc1ccc2cc3c(N)nn(C(=O)c4cccc([N+](=O)[O-])c4)c3nc2c1 | -2 | -1 | -1 | -3 | -5 | 73*
CCOC(=O)/C(C#N)=N/Nc1ccc(S(=O)(=O)N2CCc3ccccc32)cc1 | -7 | -2 | -5 | -5 | -1 | 82*
CCOC(=O)C1=NNC(C(=O)c2ccccc2)C1c1ccc(C)cc1 (stereo not given) | 5 | -1 | -1 | 2 | 59* | 1
CC(C)CCNC(=O)NC(=O)CSc1nnc(COc2ccccc2Cl)o1 | -6 | -6 | 6 | 0 | -3 | 17
C[C@@H]1CN([C@H](C)CO)C(=O)c2cc(C3=CCCC3)cnc2O[C@H]1CN(C)Cc1cccc(F)c1 | x | x | 17 | x | x | x
CCCC(=O)Nn1cnc2c(c1=O)C1(CCCC1)Cc1ccccc1-2 | -1 | -1 | x | 0 | 2 | 1
O=C(N/N=C/c1cc([N+](=O)[O-])ccc1O)C1CCCCC1 | -2 | -1 | 67* | -3 | -1 | 3
COc1ccc(O)c(C(=O)c2cc(C#N)c(=O)n(-c3ccc(Cl)cc3)c2)c1 | 1 | 0 | 1 | -5 | 39* | 0
O=C(NCCc1ccccn1)c1ccc(OC(F)F)cc1 | 0 | -1 | -6 | -4 | x | 2
COc1ccc(S(=O)(=O)N2CCOCC2)cc1NC(=O)CCNC(=O)c1ccc([N+](=O)[O-])cc1 | -2 | 0 | 8 | -6 | 0 | 0
CCN(C(=O)CN1C(=O)/C(=C/c2ccccc2F)SC1=S)C1CCS(=O)(=O)C1 (stereo not given) | 5 | 0 | -3 | -2 | 75* | 0
CC1(C)Cc2ccccc2C(NNC(=O)c2ccccn2)=N1 | 5 | 0 | 66* | 3 | -4 | 1
Cc1ccc(C(=O)NCC(=O)NCc2cc(=O)n(C)c(=O)n2C)cc1C | 0 | 0 | -6 | 3 | 44* | 0
Cc1ccc(N(C)c2nc(N)nc(N)c2N=O)cc1 | -8 | x | x | 58* | x | x
Cc1cccc(NC(=O)Nc2ccc(Cl)cc2)n1 | 2 | -1 | -15 | -2 | 40* | 0
C/C(N)=C(/C#N)C(=O)COC(=O)Cc1coc2ccc3ccccc3c12 | 1 | -1 | 1 | 4 | 79* | 3
CC(=O)OCCNc1cc(N2CCN(C)CC2)c2noc3c2c1C(=O)c1ccccc1-3 | 2 | 0 | 49* | 10 | x | x
Cc1ccccc1CN1[C@@H](C)[C@H](c2ccccc2)Oc2cccc(N3CCCC(C)C3)c2S1(=O)=O (stereo not given in full) | -8 | x | x | -6 | x | x
CCOc1ccccc1N(C(=O)c1snc(C(N)=O)c1N)C(C(=O)NCC1CCCO1)c1ccc2ncccc2c1 (stereo not given) | -1 | -2 | -8 | 3 | -3 | 3
O=C(O)CCCN1C(=O)/C(=C\c2ccco2)SC1=S | -4 | -1 | 3 | 0 | -3 | x
CO[C@H]1CN(C)C(=O)c2ccc(NC(=O)c3ccccc3F)cc2OC[C@@H](C)N(C(=O)c2ccccc2F)C[C@@H]1C | x | x | -5 | x | x | x
CO[C@@H]1CN(C)C(=O)c2cc(NS(=O)(=O)c3ccccc3)ccc2OC[C@H](C)N(C(=O)NC(C)C)C[C@H]1C | x | x | -28 | x | x | x
O=C(C1CC(=O)N(c2ccccc2)C1)N1CCN(c2ccc(F)cc2)CC1 (stereo not given) | -8 | -1 | x | -9 | 0 | 4
Oc1ccc(C[C@H]2CNC(=S)N2CC2CCCN2C[C@H](Cc2ccc(O)cc2)N2C[C@H](Cc3ccc(O)cc3)N(CC3CCCCC3)C2=S)cc1 (stereo not given in full) | 6 | 1 | 4 | 26* | -2 | x
COc1cc([N+](=O)[O-])cc(/C=N/NC(=O)c2cccnc2)c1O | -5 | -1 | 73* | 9 | 2 | 0
SMILES | DDE Tn7 FP inh | CAL PDZ FP-1 | ARNT-TACC3 inh | Tn6 DDE FP | CAL PDZ FP-2 | GRK2 aptamer HTS
NCC[C@@H]1CC[C@H](NC(=O)Nc2ccc(F)cc2)[C@@H](CO)O1 | x | x | -12 | x | x | x
CC(C)(C)c1ccc(S(=O)(=O)NCCc2ccncc2)cc1 | -2 | -1 | 0 | 7 | -5 | 0
CO[C@H]1CN(C)C(=O)c2cc(NC(=O)C3CC3)ccc2OC[C@@H](C)N(C(=O)c2ccncc2)C[C@H]1C | x | x | -12 | x | x | x
O=C(O)c1[nH]c2ccccc2c1C(c1ccccc1)c1c(C(=O)O)[nH]c2ccccc12 | 3 | 45* | -2 | 12 | 56* | 51*
COc1ccc(C(=O)COC(=O)/C=C/c2ccco2)cc1F | -6 | -1 | 1 | -8 | 65* | 7
COc1ccccc1-n1c(SCC(N)=O)nnc1-c1ccccc1 | -3 | -3 | -7 | 0 | 0 | 1
CC(C)CC#Cc1ccc([C@@H]2[C@@H](CO)N3CCCCN(S(=O)(=O)Cc4ccccc4)C[C@@H]23)cc1 | x | x | -9 | x | x | x
O=C(CCc1c[nH]c2ccccc12)NCCc1ccccc1 | -9 | -1 | -5 | 3 | -3 | 2
C[C@@H]1CN([C@H](C)CO)C(=O)c2cc(/C=C/c3ccccc3)cnc2O[C@@H]1CN(C)Cc1ccc2c(c1)OCO2 | x | x | 1 | x | x | x
CCn1nc(C(=O)Nc2cc(Cl)ccc2-n2cncn2)c2ccccc2c1=O | -3 | -1 | 3 | -6 | 58* | 0
CCOc1ccc(N(CC(=O)NCc2ccc(C)cc2)S(=O)(=O)c2c(C)[nH]c(=O)[nH]c2=O)cc1 | x | -1 | -1 | x | 38* | 0
CC1=CCC(C(=O)O)C(C(=O)NC2CCCCC2)C1 (stereo not given) | 0 | 0 | x | -6 | -5 | 89*
CC(C)CC(C(=O)Oc1ccc2c3c(c(=O)oc2c1)CCC3)N1C(=O)c2ccccc2C1=O (stereo not given) | 1 | x | 47* | 8 | -1 | x
Cc1ccc(Cl)cc1N1CCN(S(=O)(=O)c2ccc(-c3ccc(=O)[nH]n3)o2)CC1 | 8 | -2 | -7 | 4 | 0 | 1
Cc1ccn2c(Nc3ccc4c(c3)OCO4)c(-c3ccccn3)nc2c1 | -3 | -1 | 66* | -8 | 0 | 1
Oc1ccc2ccccc2c1C=NC12CN3CCN(CN(C3)C1)C2 | -3 | 0 | 67* | -5 | 0 | 2
COCCCNc1nc2c(c(=O)[nH]c(=O)n2C)n1CC(O)COc1ccccc1 (stereo not given) | -5 | 0 | -5 | -1 | -2 | 0
Cc1ccc(S(=O)(=O)Nc2ccccc2C(=O)Nc2nc(-c3ccc(F)cc3)cs2)cc1 | -8 | -1 | -13 | -13 | -3 | 2
CCn1c(=S)[nH]c2cc(Cl)ccc21 | 1 | -1 | 0 | -1 | -7 | 0
COc1cccc(-c2ccc3c(c2)[C@H]2[C@H](CCN2C(=O)NC2CCCC2)[C@H](CO)N3C)c1 | x | x | + | x | x | x
